Results on eleven compounds are retold here after ChEMBL document CHEMBL1141646, “Microwave-assisted synthesis and antimicrobial activities of flavonoid derivatives” (Bioorg Med Chem Lett, 2008).

Converted amounts (≈) assume the structure as drawn. The source made the active and inactive calls. The calls are words filed in the database; no cut-off is given here.

As a reminder, the IC50 is the concentration that gives 50% inhibition.

Common to all, as to type: functional, organism-based
One assay concerns Aspergillus niger. The experiment in a line: Antifungal activity against Aspergillus niger NCTC 275 after 4 days. The conditions noted are these: NCTC 275, 96 h. A digest of the protocol: (§1)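 Compounds were incorporated into agar medium at final concentrations of 200, 100, 50 and 10 µg/mL. A disc of fungal mycelium was placed at the centre of each Petri dish. Plates were incubated at 37 °C until the control plates reached full growth (4 days). Inhibition diameter was then measured and IC50 derived. Values are means of replicates.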

The test system of another assay is Fusarium oxysporum. The assay is described as follows: Antifungal activity against Fusarium oxysporum after 4 days. The conditions noted are these: 96 h. A digest of the protocol: as §1
Assay [1] relates to Staphylococcus aureus. The assay is described as follows: Antibacterial activity against methicillin-resistant Staphylococcus aureus NCTC 10442 assessed as protein content after 3 hrs by bradford method. The note with it: NCTC 10442, 3 h. In a few lines: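 MRSA exposed to compounds dissolved in DMSO, with a DMSO-only negative control and gentamycin at the same concentrations in sterile water as positive control. Incubated 3 h at 37 °C; growth read as protein content by the Bradford method and plotted against compound concentration.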

Assay [2] concerns Staphylococcus aureus. The assay is described as follows: Antibacterial activity against methicillin-resistant Staphylococcus aureus NCTC 10442 by paper disc diffusion method. (In agar diffusion tests the substance spreads into inoculated agar from a disc or well.)
In a further assay the test system is Escherichia coli. The assay is described as follows: Antibacterial activity against Escherichia coli by paper disc diffusion method.

On to `O=c1cc(-c2ccc(Cl)cc2)oc2ccc(Br)cc12`, for which the figures for the IC50 in the assay on Aspergillus niger and in the assay on Fusarium oxysporum were 157 µg/mL (≈ 469 µM) and 282 µg/mL (≈ 840 µM), respectively.
The matching figures for `COc1ccc2oc(-c3ccc(Cl)cc3)cc(=O)c2c1`: 41.9 µg/mL (≈ 146 µM) and 1430 µg/mL (≈ 4980 µM).
The matching figures for `COc1ccc(-c2cc(=O)c3cc(Br)ccc3o2)cc1`: 83.4 µg/mL (≈ 252 µM) and 2250 µg/mL (≈ 6790 µM).
The matching figures for `O=c1cc(-c2ccccc2)oc2ccc(Br)cc12` [6-BROMOFLAVONE]: 77.1 µg/mL (≈ 256 µM) and 26900 µg/mL (≈ 89400 µM).
On to `COc1ccc2c(=O)cc(-c3cc(Cl)cc(Cl)c3)oc2c1`, for which the IC50 with Aspergillus niger was determined as 178 µg/mL (≈ 553 µM); in the assay with Fusarium oxysporum, 10600 µg/mL (≈ 33000 µM).
The corresponding values for `O=c1cc(-c2ccc(F)cc2)oc2ccc(Br)cc12` are 142 µg/mL (≈ 444 µM) and 682 µg/mL (≈ 2140 µM).
Regarding `O=c1cc(C2CCCCC2)oc2ccc(Br)cc12`, the IC50 with Staphylococcus aureus [1] came out at 12000 µg/mL (≈ 39100 µM); in the assay on Aspergillus niger it was 90.4 µg/mL (≈ 294 µM); in the assay on Fusarium oxysporum, 107 µg/mL (≈ 347 µM). In addition, in the assay on Staphylococcus aureus [2], the outcome was Active. Also, in the assay on Escherichia coli, the result was inactive.
Turning to `O=c1cc(-c2cc(C(F)(F)F)cc(C(F)(F)F)c2)oc2ccc(Br)cc12`, the IC50 in the assay on Aspergillus niger was 60.3 µg/mL (≈ 138 µM); in the assay with Fusarium oxysporum, 65.2 µg/mL (≈ 149 µM).
As for `COc1ccc2oc(C3CCCCC3)cc(=O)c2c1`, the IC50 in the assay on Staphylococcus aureus [1] came to 69.6 µg/mL (≈ 269 µM); with Aspergillus niger, 58.9 µg/mL (≈ 228 µM); in the assay with Fusarium oxysporum it was 117 µg/mL (≈ 452 µM). Also, the result in the assay with Staphylococcus aureus [2] was Active. In the assay with Escherichia coli, the result was inactive.
On to `COc1ccc2oc(-c3cc(C(F)(F)F)cc(C(F)(F)F)c3)cc(=O)c2c1`, for which the IC50 was 93.4 µg/mL (≈ 241 µM) in the assay with Aspergillus niger and 177 µg/mL (≈ 457 µM) in the assay with Fusarium oxysporum.
As for `COc1ccc2c(=O)cc(-c3ccc(Br)cc3)oc2c1`, the IC50 stood at 28.2 µg/mL (≈ 85.2 µM) in the assay with Aspergillus niger and 176 µg/mL (≈ 531 µM) with Fusarium oxysporum.
